Converted amounts (≈) assume the structure as drawn.
Tests used:
[1] = system: human embryonic kidney (HEK293) cell line; experiment: In vitro cytotoxicity, resazurin viability; format: cell-based; settings: HEK293, 24 h incubation
In short: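 HEK293 cells were counted and seeded at 4000 per well. Test compound was serially diluted from 50 µg/mL, added in triplicate, and incubated 24 h. Resazurin (5%) was then added, and plates were incubated 4 and 6 h before reading. Viability was read as fluorescence at 544 nm excitation and 590 nm emission.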

[2] = system: S. aureus ATCC 25923 (Sa); experiment: MIC, broth microdilution with resazurin; format: cell-based, Staphylococcus aureus; settings: for MIC: Staphylococcus aureus, ATCC25923, read-out: MIC Values Sa
In short: (§1)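 CLSI broth microdilution. Strains were grown overnight at 35 °C on TSA or TSA with 5% sheep blood. Colonies were suspended in 0.9% saline to 0.5 McFarland, then diluted 1:100 in Mueller Hinton broth (about 1 × 10^6 CFU/mL). Test compound (2 mg/mL DMSO stock) was serially diluted 1:2 from 50 µg/mL final. Resazurin was added at 8 µg/mL final, and plates were incubated 35 °C for 20–24 h and read visually. MIC is the lowest concentration without the resazurin colour change. Each plate carried untreated, DMSO and antibiotic controls.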

[3] = system: S. epidermidis 700296 (Se); experiment: MIC, broth microdilution with resazurin; format: cell-based; settings: for MIC: Staphylococcus epidermidis, read-out: MIC Values Se
[4] = system: S. aureus ATCC 33591 (Sa91); experiment: MIC, broth microdilution with resazurin; format: cell-based, Staphylococcus aureus; settings: for MIC: Staphylococcus aureus, ATCC33591, read-out: MIC Values Sa91
In short: as §1

[5] = system: S. aureus ATCC 33592 (Sa92); experiment: MIC, broth microdilution with resazurin; format: cell-based, Staphylococcus aureus; settings: for MIC: Staphylococcus aureus, ATCC33592, read-out: MIC Values Sa92
In short: as §1

[6] = system: S. aureus ATCC 700699 (Sa99); experiment: MIC, broth microdilution with resazurin; format: cell-based, Staphylococcus aureus; settings: for MIC: Staphylococcus aureus, ATCC700699, read-out: MIC Values Sa99
In short: as §1

[7] = system: S. aureus BAA-2312 (Sa12); experiment: MIC, broth microdilution with resazurin; format: cell-based, Staphylococcus aureus; settings: for MIC: Staphylococcus aureus, BAA2312, read-out: MIC Values Sa12
In short: as §1

[8] = system: B. subtilis ATCC 6623 (Bs); experiment: MIC, broth microdilution with resazurin; format: cell-based; settings: NA = No Activity
[9] = system: A. baumannii ATCC 19606; experiment: SYTO-9/propidium iodide; format: cell-based, Acinetobacter baumannii; settings: compared with positive control Colistin 6.25 μg/mL
[10] = system: tested Gram-positive strains (S. aureus incl. MRSA, S. epidermidis, B. subtilis); experiment: MIC summarised in the text over the tested Gram-positive strains; format: cell-based
[11] = system: three strains of A. baumannii; experiment: MIC summarised in the text over the three A. baumannii strains; format: cell-based, Acinetobacter baumannii
In short: as §1

[12] = system: A. baumannii ATCC 747 (Ab47); experiment: MIC, broth microdilution with resazurin; format: cell-based, Acinetobacter baumannii
In short: as §1

[13] = system: A. baumannii ATCC 19606 (Type Strain, AB06); experiment: MIC, broth microdilution with resazurin; format: cell-based, Acinetobacter baumannii
In short: as §1

[14] = system: A. baumannii ATCC BAA-1605 (Ab05); experiment: MIC, broth microdilution with resazurin; format: cell-based, Acinetobacter baumannii; settings: NA = No Activity
In short: as §1

[15] = antibiotic-resistant strain, NA = No Activity

| Compound | IC50 [1] | MIC [2] [µg/mL] | MIC [3] [µg/mL] | MIC [4] [µg/mL] | MIC [5] [µg/mL] | MIC [6] [µg/mL] | MIC [7] [µg/mL] | also measured |
| --- | --- | --- | --- | --- | --- | --- | --- | --- |
| O=C(O)c1ccc(-n2cc(/C=N/N(c3ccccc3)c3ccccc3)c(-c3cccc(F)c3)n2)cc1 [Compound 5, 4-[4-[(E)-(Diphenylhydrazono)methyl]-3-(3-fluorophenyl)pyrazol-1-yl]benzoic Acid] | High IC50 values | 3.12 (≈ 6.56 µM) | 3.12 (≈ 6.56 µM) | 3.12 (≈ 6.56 µM) | 0.78 (≈ 1.64 µM) | 1.56 (≈ 3.27 µM) | 3.12 (≈ 6.56 µM) | – |
| 4-[4-[(2,2-Dibenzylhydrazino)methyl]-3-(3-fluorophenyl)pyrazol-1-yl]benzoic Acid [Compound 7] | – | – | – | – | – | – | – | MIC Values Sa ([2]; antibiotic susceptible strain, NA = No Activity): 12.5 µg/mL; MIC Values Bs [8]: 1.56 µg/mL; MIC Values Sa91 [4, 15]: 6.25 µg/mL; MIC Values Sa92 [5, 15]: 3.125 µg/mL; MIC Values Sa99 [6, 15]: 3.125 µg/mL; MIC Values Sa12 [7, 15]: 6.25 µg/mL |
| CN1CCN(/N=C/c2cn(-c3ccc(C(=O)O)cc3)nc2-c2cccc(F)c2)CC1 [Compound 21, 4-[3-(3-Fluorophenyl)-4-[(E)-(4-methylpiperazin-1-yl)iminomethyl]pyrazol-1-yl]benzoic Acid] | – | – | – | – | – | – | – | membrane disruption ability (ratio of PI to SYTO-9 signals) [9]: better membrane disruption ability than the positive control; activity against the tested strains (in words) [10]: completely ceased the activity |
| O=C(O)c1ccc(-n2cc(/C=N/Nc3cccc(Cl)c3)c(-c3cccc(F)c3)n2)cc1 [Compound 8, 4-[4-[(E)-[(3-Chlorophenyl)hydrazono]methyl]-3-(3-fluorophenyl)pyrazol-1-yl]benzoic Acid] | – | 6.25 (≈ 14.4 µM) | 12.5 (≈ 28.7 µM) | 12.5 (≈ 28.7 µM) | 6.25 (≈ 14.4 µM) | 3.12 (≈ 7.19 µM) | 12.5 (≈ 28.7 µM) | activity against A. baumannii strains (in words) [11]: moderate activity; MIC ([12]; Acinetobacter baumannii, ATCC747, read-out: MIC Ab47): 12.5 µg/mL (≈ 28.7 µM); MIC ([13]; Acinetobacter baumannii, ATCC19606, read-out: MIC Ab06): 6.25 µg/mL (≈ 14.4 µM) |
| O=C(O)c1ccc(-n2cc(/C=N/N(c3ccccc3)c3ccccc3)c(-c3ccc(F)cc3)n2)cc1 [Compound 23, 4-[4-[(E)-(Diphenylhydrazono)methyl]-3-(4-fluorophenyl)pyrazol-1-yl]benzoic Acid] | High IC50 values | 1.56 (≈ 3.27 µM) | – | – | 0.78 (≈ 1.64 µM) | 1.56 (≈ 3.27 µM) | 3.12 (≈ 6.56 µM) | MIC Values Bs ([8]; Table 2): 1.56 µg/mL (≈ 3.27 µM); MIC Values Se ([3]; NA = No Activity): no activity |
| O=C(O)c1ccc(-n2cc(/C=N/Nc3ccc(Cl)cc3Cl)c(-c3cccc(F)c3)n2)cc1 [Compound 12, 4-[4-[(E)-[(2,4-Dichlorophenyl)hydrazono]methyl]-3-(3-fluorophenyl)pyrazol-1-yl]benzoic Acid] | High IC50 values | 3.12 (≈ 6.66 µM) | 3.12 (≈ 6.66 µM) | 3.12 (≈ 6.66 µM) | 0.39 (≈ 0.831 µM) | 0.78 (≈ 1.66 µM) | 3.12 (≈ 6.66 µM) | – |
| CN(/N=C/c1cn(-c2ccc(C(=O)O)cc2)nc1-c1ccc(F)cc1)c1ccccc1 [Compound 22, 4-[3-(4-Fluorophenyl)-4-[(E)-[methyl(phenyl)hydrazono]methyl]pyrazol-1-yl]benzoic Acid] | – | 12.5 (≈ 30.2 µM) | 12.5 (≈ 30.2 µM) | 12.5 (≈ 30.2 µM) | 6.25 (≈ 15.1 µM) | 12.5 (≈ 30.2 µM) | – | membrane disruption ability (ratio of PI to SYTO-9 signals) [9]: better membrane disruption ability than the positive control; activity against the tested strains (in words) [10]: moderate activity |
| Colistin [reference compound] | – | – | – | – | – | – | – | MIC Ab05 [14]: 3.125 µg/mL; MIC Ab47 ([12]; NA = No Activity): 1.56 µg/mL; MIC Ab06 ([13]; NA = No Activity): 3.125 µg/mL |

Source: PMC6733178 (ACS Omega, 2019)
